Screens from PubChem.
PRMT1 inh = PRMT1 (human) inhibition, primary screen | recombinant PRMT1, activity-based probe fluorescence polarization | inhibition, % at 2.79 µM | 370,000 tested, 1.3% active | AID 652257;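 active = inhibition above about 21% made by adding two undisclosed values, limit read from the data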
PAD4 inh = PAD4 (human) enzyme inhibition; recombinant PAD4, RCA probe fluorescence polarization; inhibition, % at 6.36 µM; AID 485272; Q9UM07; 330,000 tested, 0.41% active;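 active = percent inhibition above a cutoff equal to the mean of all tested compounds plus 3 SD, cut at about 15% in these data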;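 note: 0% = PAD4 with RCA probe and DMSO and 100% = probe without PAD4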
RBBP9 inhibitor = human RBBP9 hydrolase inhibition; recombinant RBBP9, FP-Rh probe fluorescence polarization; 220,000 tested, 0.2% active; O75884; inhibition, % at 7.94 µM;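 active = inhibition above the campaign mean of all tested compounds plus 3 SD, cut at about 14% in these data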;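 note: plate controls were DMSO wells with RBBP9 for no effect and wells lacking RBBP9 protein for full effect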
Target sequence (O75884 whole entry, looked up): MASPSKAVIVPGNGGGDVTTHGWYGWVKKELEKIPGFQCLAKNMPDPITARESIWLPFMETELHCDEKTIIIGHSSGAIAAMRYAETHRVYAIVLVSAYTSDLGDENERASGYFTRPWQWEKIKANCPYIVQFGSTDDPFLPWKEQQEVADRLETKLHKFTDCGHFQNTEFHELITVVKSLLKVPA
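Test system: recombinant human RBBP9; Timing: 30 min then 45 min, 25 °C; Detection: fluorescence polarization; Control set: RBBP9 with DMSO as uninhibited control, no-protein wells as full inhibition; Compound dosing: one concentration, 7.94 µM nominal, 0.794% DMSO; Probe or stimulus: FP-Rh activity-based probe, 375 nM before mixing.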
GSTO1 counter = blocks human GSTO1 in RBBP9 counter-screen. AID 1974. recombinant GSTO1, activity-based probe fluorescence polarization. 300,000 tested, 1.1% active. P78417. inhibition, % at 5.96 µM;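 active = inhibition above the campaign mean inhibition plus 3 SD, cut at about 35% in these data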;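 note: 0% = GSTO1-1 with DMSO and 100% = wells lacking GSTO1-1 enzyme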
SIAE primary = inhibitors of human sialic acid acetylesterase SIAE. Q9HAT2. SIAE FP-Rh probe binding, fluorescence polarization. inhibition, % at 9.66 µM. 370,000 tested, 0.69% active;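 active = inhibition above a cutoff: mean of compounds within the control limits plus 3 SD of those, cut at about 17% in these data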;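 note: 0% = plate median of compound wells and 100% = probe without SIAE protein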
Target sequence (Q9HAT2 whole entry, looked up): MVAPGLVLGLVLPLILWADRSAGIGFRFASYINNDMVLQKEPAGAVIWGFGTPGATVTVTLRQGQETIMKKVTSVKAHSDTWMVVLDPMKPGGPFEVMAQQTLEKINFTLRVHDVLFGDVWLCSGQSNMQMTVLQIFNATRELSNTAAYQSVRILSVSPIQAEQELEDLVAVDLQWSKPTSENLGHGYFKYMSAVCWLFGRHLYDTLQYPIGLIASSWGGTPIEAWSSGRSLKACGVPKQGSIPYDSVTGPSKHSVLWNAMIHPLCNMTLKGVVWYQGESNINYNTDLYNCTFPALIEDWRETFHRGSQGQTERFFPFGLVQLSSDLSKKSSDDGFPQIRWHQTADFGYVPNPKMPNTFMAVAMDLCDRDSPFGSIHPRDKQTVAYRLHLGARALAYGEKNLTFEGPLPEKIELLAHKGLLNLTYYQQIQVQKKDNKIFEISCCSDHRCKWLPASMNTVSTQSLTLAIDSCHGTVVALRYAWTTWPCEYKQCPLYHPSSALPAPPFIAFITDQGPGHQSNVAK
* = called active by the depositor; nt = no result given. Shown are actives, neighbours in structure and some others; about 2.7% of the full set was active somewhere.

SMILES | PRMT1 inh | PAD4 inh | RBBP9 inhibitor | GSTO1 counter | SIAE primary
CCCOc1ccc(N2C(=O)CC(SCCc3nc4ccccc4[nH]3)C2=O)cc1 (centres undefined) | 11.6 | -6.0 | -10.3 | 1.9 | -7.8
COc1ccc(NC(=S)Nc2cccc(Cl)c2)cc1OC | 24.4* | -0.4 | 2.6 | 4.7 | 3.2
COc1cc(NC(=S)N2CCN(c3ccccn3)CC2)c(OC)cc1Cl | 22.0* | -3.6 | -1.8 | 6.8 | -0.1
COc1ccc(Cn2c(N)c(C#N)c3nc4ccccc4nc32)cc1 | 2.7 | -16.3 | -2.1 | 38.6* | -3.2
COc1ccc(C2C(C(C)=O)=C(O)C(=O)N2CCCn2ccnc2)cc1OC (centres undefined) | -3.0 | -7.6 | nt | -0.4 | 6.2
Cc1ccc(S(=O)(=O)OCC(=O)Nc2ccc(C(=O)O)c(O)c2)cc1 | 21.4* | nt | nt | nt | 4.1
O=[N+]([O-])c1cc(CN2CCCC2)c2cccnc2c1O | nt | -23.9 | -6.7 | 46.7* | nt
O=C(CCNc1cccc(F)c1)c1cc2ccccc2o1 | 15.6 | 0.2 | -4.2 | -19.8 | -1.1
C=CCNc1nc(NCCOC)c2sc(-c3ccccc3)cc2n1 | -2.7 | nt | nt | nt | -6.3
CC1CCCN(Cc2c(O)ccc3c2O/C(=C\c2ccco2)C3=O)C1 (centres undefined) | 21.8* | -3.6 | 1.8 | 16.5 | 7.4
COC(=O)[C@]1(Sc2ccc(C)cc2)CC(=O)N[C@@H]1c1ccco1 | 21.3* | nt | nt | nt | 2.5
COC(=O)c1cc(-c2ccc(Br)cc2)n[nH]1 | 0.4 | 0.1 | -0.1 | -2.0 | -2.1
Cc1nnc(NN)n(N)c1=O | 1.8 | 2.1 | -5.9 | 36.7* | -3.9
COC(=O)c1c(NC(=O)/C=C/c2ccco2)sc2c1CCC2 | 0.6 | -4.5 | -4.0 | 3.2 | -2.1
CCOC(=O)c1c(C)oc2c1c(C=NCc1ccccn1)c(O)c1ccccc12 | 21.4* | nt | -7.9 | nt | 17.9*
Nc1cc(Cl)nc(N/N=C/c2ccccc2[N+](=O)[O-])n1 | 2.8 | 0.2 | -12.8 | 2.7 | 18.1*
COc1cc(Cl)cc(C(c2c(C(=O)O)[nH]c3ccccc23)c2c(C(=O)O)[nH]c3ccccc23)c1O | 0.0 | 2.2 | nt | 22.1 | 6.8
O=C1CC(c2ccccc2)CC(O)=C1C=Nc1ccc(Cl)cc1 (centres undefined) | 0.8 | -10.1 | -2.2 | -2.0 | 1.2
CC(=O)Nc1ccc(CN2C(=O)C(C)ON=C2c2ccccc2-c2ccco2)cc1 (centres undefined) | 22.6* | nt | nt | nt | -4.7
O=S(=O)(c1ccc(C2=CSC3=NCCN23)cc1)N1CCOCC1 | 23.7* | -3.2 | -10.2 | -4.4 | 1.8
Cc1ccc(-c2nn(-c3ccccc3)cc2CO)o1 | 24.7* | -3.3 | -8.8 | 0.6 | -4.6
C=CCNC1=C(Cl)C(=O)c2ccccc2C1=O | -1.1 | -0.6 | -6.3 | 67.8* | -2.7
COc1cc(Cl)c(C)cc1NC(=O)CC1SC(N2CCOCC2)=NC1=O (centres undefined) | -3.4 | 1.9 | nt | nt | -0.8
Cc1ccc(NC(=S)NNC(=S)Nc2cccc(C(F)(F)F)c2)cc1 | 11.6 | 1.1 | -2.8 | 38.0* | 6.5
CCc1c(O)nc(SCC(=O)Nc2ccc(C)cc2)n(C2CCCCC2)c1=O | 9.9 | -1.9 | -2.3 | -5.0 | 8.5
SMILES | PRMT1 inh | PAD4 inh | RBBP9 inhibitor | GSTO1 counter | SIAE primary
Fc1ccc(C2=CSC3=NCCN23)cc1 | -0.8 | -2.2 | -3.3 | 0.7 | 2.5
Cc1c(N2C(=O)c3ccc4c5c(ccc(c35)C2=O)CC4)c(=O)n(-c2ccccc2)n1C | nt | 1.5 | -1.3 | 35.6* | nt
CN(C)c1ccc(N=C/C=C2\N(C)c3ccccc3C2(C)C)cc1 | 23.5* | 12.8 | 8.9 | 19.7 | -4.2
Cc1ccc2c(c1)C1C=CCC1C(C(=O)O)N2 (centres undefined) | nt | 6.8 | -1.3 | 54.4* | nt
Cc1cccc(Nc2nc(NCc3ccco3)c3ccccc3n2)c1 | 2.2 | -11.4 | -8.1 | -6.1 | 22.6*
COc1ccc(CNC(=O)CSc2nc3[nH]ncc3c(=O)n2-c2ccccc2Br)cc1 | nt | -2.4 | -9.2 | 42.1* | nt
COc1ccc(NC(=O)OC(CN2CCCCC2)C(F)(F)F)cc1 (centres undefined) | -0.3 | -2.0 | -4.4 | -5.2 | 1.0
O=C(/C=C1\NC2(CCCC2)Cc2ccccc21)N1CCOCC1 | 27.5* | -1.3 | 3.0 | -3.9 | 1.6
CCOC(=O)COc1ccc2c(=O)c(-c3ccccc3OC)coc2c1 | -2.9 | -2.4 | -7.7 | 0.9 | -2.9
C1=C(c2ccccc2)N2CCN=C2S1 | 3.9 | -4.1 | -5.0 | 2.5 | 3.2
CN(C)CCNC(=O)c1cc2c(s1)-c1ccc(Cl)cc1SC2 | 4.2 | nt | nt | nt | 1.1
COc1ccc(OC)c(/C=N/c2c(-c3ccc(O)c(OC)c3)nc3ccccn23)c1 | -1.4 | -2.2 | 2.9 | 9.8 | 2.2
C=CCn1c(SCC(=O)c2ccc(Br)cc2)nnc1C(CC(C)C)NC(=O)c1cccs1 (centres undefined) | -0.7 | 1.4 | 1.7 | 36.3* | 2.1
COC(=O)CCC(=O)OC1(C)C(=O)C2=CN(c3ccc(OC)cc3)C(c3ccc(OC)cc3)=CC2=C(Br)C1=O (centres undefined) | nt | -28.4 | nt | 36.2* | nt
CC(C)NC(=O)c1ccc(CSCc2ccccc2Cl)o1 | -6.0 | 1.4 | nt | -0.4 | 4.5
CSc1sc2ccccc2[n+]1CCCS(=O)(=O)[O-] | 23.0* | -8.3 | 8.0 | -3.4 | 7.2
Cc1ccc(-c2cc(-c3ccccc3Cl)c(C#N)c(N)n2)o1 | 22.0* | -15.1 | -2.7 | 1.0 | 4.2
Nc1nccc(/C=C/c2c(Cl)cccc2Cl)n1 | -0.3 | -1.2 | -10.3 | 7.5 | 0.6
O=C(NC1CC1)c1ccc2c(c1)S(=O)(=O)c1cc(Cl)ccc1C2=O | 1.0 | 19.9* | nt | nt | 5.1
CCC(CC)c1nnc(NC(=O)CN2C(=O)C3C4C=CC(C4)C3C2=O)s1 (centres undefined) | 1.9 | 0.1 | 0.0 | -0.9 | 1.9
Cc1ccc(S(=O)(=O)c2ccc([N+](=O)[O-])cn2)cc1 | 34.5* | 6.8 | nt | 6.6 | -3.5
O=C(CSc1nc2ccccc2c(=O)[nH]1)c1ccc(O)c(O)c1 | 22.6* | -1.1 | -0.8 | 29.0 | 1.2
COc1ccc([N+](=O)[O-])cc1NS(=O)(=O)c1ccc(C(=O)N2CCCC2)cc1 | 1.2 | -6.1 | nt | nt | 4.3
Nc1nnnn1CC(=O)N/N=C/c1cccs1 | 4.3 | -1.9 | -7.1 | 5.7 | -3.3
Cc1ccc(C(=O)CNc2nc3c(c(=O)[nH]c(=O)n3C)n2Cc2ccccc2)cc1 | 1.8 | 4.4 | -7.3 | -25.0 | -3.0
CC(NC(=O)c1c(N)[nH]c(C(=O)c2ccc(Cl)cc2)c1-c1ccc(Br)cc1)c1cccc2ccccc12 (centres undefined) | -3.6 | nt | nt | nt | -6.6
Cc1[nH]n2c(=O)cc(Cc3ccccc3)nc2c1C#N | 1.1 | 2.7 | 7.7 | -68.6 | 3.7
COc1ccccc1N(C)S(=O)(=O)c1ccc(Cl)c(C(=O)NCCCN2CCOCC2)c1 | 2.5 | 3.1 | nt | -0.3 | 3.4
O=C(NC1CC1)C1Nc2ccc(OC(F)(F)F)cc2C2C=CCC12 (centres undefined) | 21.6* | 1.4 | nt | -2.7 | 3.5
NS(=O)(=O)c1ccc(NNC(=O)c2ccccc2)cc1 | -0.2 | -1.9 | -4.4 | -7.4 | 2.6
